From PubChem
FXN GAA850 act: FXN promoter activators, primary screen, cell-based, luciferase luminescence, HEK293 lucGAA850; HEK293 lucGAA850 FXN promoter luciferase reporter, 24 h; percent of 10 µM SAHA response; activation, % at 6 µM; actives 0.56% (n = 360,000); AID 540364, 2011;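 active = activation above the average of all compounds screened plus 3 SD, cutoff fixed separately per campaign, cut at about 7.5% in these data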;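 also: 0% = DMSO wells and 100% = 10 µM SAHA wells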
NR2E3 ag-1: inhibitors of NR2E3-RetCOR corepressor binding, primary screen, NR2E3 agonist project, biochemical, TR-FRET, GST-NR2E3, biotin-RetCOR; inhibition of corepressor binding, % at 4.78 µM; actives 0.12% (n = 320,000); 1536-well;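 active = percent inhibition above the cutoff of mean plus 3 SD of all tested compounds, set per screening campaign, cut at about 20% in these data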;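 also: 0% = DMSO wells and 100% = biotin wells as full block of FRET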
Target sequence (Q9Y5X4 whole entry, looked up): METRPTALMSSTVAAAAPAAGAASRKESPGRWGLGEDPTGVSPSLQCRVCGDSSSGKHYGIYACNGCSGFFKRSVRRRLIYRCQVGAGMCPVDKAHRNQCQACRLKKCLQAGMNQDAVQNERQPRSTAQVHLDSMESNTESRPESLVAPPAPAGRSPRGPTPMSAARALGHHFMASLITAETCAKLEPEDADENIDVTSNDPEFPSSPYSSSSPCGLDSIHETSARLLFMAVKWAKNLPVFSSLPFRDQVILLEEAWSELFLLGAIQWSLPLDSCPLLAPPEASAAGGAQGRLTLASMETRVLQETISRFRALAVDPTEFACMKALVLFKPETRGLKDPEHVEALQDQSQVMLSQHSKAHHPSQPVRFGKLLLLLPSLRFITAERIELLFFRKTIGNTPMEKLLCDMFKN
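Test system – NR2E3–RetCOR corepressor complex · Quantity – NR2E3 fusion 1.35 nM · Buffer or medium – Tris pH 7.5 · Incubation – Compound–protein incubation for 5 h at 4 °C · Technique – TR-FRET, Eu(K)-anti-GST donor, streptavidin-D2 acceptor, ex 340, em 617/671 nm · Evaluation – percent inhibition of 671/617 nm emission ratio versus biotin and DMSO controls · Plate – 1536-well format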
Myeloid diff MLP: induction of myeloid progenitor differentiation, primary screen, cell-based, flow cytometry, MLPCN library; ER-HoxA9 myeloid progenitors, lysozyme-GFP differentiation; calls only at 10 µM; actives 1% (n = 360,000);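 active = normalized GFP-positive differentiation at or above the plate's own cutoff, the solvent-only control mean plus 3 SD; inconclusive = no clear call, values can overlap the other calls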;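 also: cells exposed to compound for four days before flow analysis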
T cell HTS: modulators of CD8 T cell-vesicle binding, primary screen, mouse 2C CD8+ T cells, flow cytometry; response (vesicle binding), % at 7 µM; actives 0.068% (n = 330,000); AID 2052, 2009; 2C CD8+ T cell-vesicle binding; stronger effect = lower value;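 active = response, share of CD8 T cells binding vesicles, and their 90th percentile fluorescence all below set limits, cut at about 80% in these data, passing the limit was not always enough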;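 also: values below 100% mean blocked vesicle binding to the CD8+ T cells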
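incubation = binding step 1.5 h, 37 °C, antibody labelling 20 min, ice | test system = 2C mouse CD8+ T cells | read-out basis = percent CD8+ FL2 mean versus row control | controls = Peptide-free naked vesicles (low) and QL9 vesicles with 0.7% DMSO vehicle (high) | detection = flow cytometry of vesicle-bound cells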
NR2E3 ag-2: NR2E3 agonists in two-hybrid cells, primary screen, cell-based, luminescence, CHO-S, Gal4-NCOR/VP16-NR2E3; Photoreceptor-specific nuclear receptor (Homo sapiens), Q9Y5X4; luciferase; inhibition of corepressor binding, % at 3.98 µM; actives 0.35% (n = 360,000); AID 602229, 2012;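 active = inhibition above the mean of all tested compounds plus 3 SD, cut at about 70% in these data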;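 also: 0% = DMSO with NR2E3 transfected cells and 100% = cells lacking NR2E3 construct; higher means lower luciferase signal from less NR2E3 corepressor binding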
NR2E3 ag confirm: NR2E3 agonist confirmation in cells, cell-based, luminescence, CHO-S two-hybrid | shares compounds with NR2E3 ag-2 | CHO-S mammalian two-hybrid NR2E3-NCOR, luciferase luminescence | inhibition, % at 3.98 µM | actives 51% (n = 2,300) | AID 624378, 2012;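 active = average inhibition above a cutoff equal to the mean inhibition of all tested compounds plus one SD, cut at about 70% in these data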;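 also: 0% = DMSO in NR2E3 cells and 100% = DMSO in cells lacking NR2E3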
VP16 counter: GAL4-VP16 reporter modulators, confirmation, counter-screen for NR2E3 agonist project, cell-based, luminescence, CHO-S, high throughput; actives 29% (n = 2,300); CHO-S GAL4-VP16 luciferase reporter; inhibition, % at 3.98 µM; shares compounds with NR2E3 ag-2;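 active = mean inhibition above a cutoff equal to the average over all tested compounds plus one standard deviation, cut at about 70% in these data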;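 also: luciferase from a UAS reporter driven by GAL4-VP16 transactivation; 0% = DMSO with VP16-transfected cells and 100% = DMSO with cells lacking VP16; higher means less reporter light so more repression of VP16 activity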
* marks the source's active call; other numbers are inactive results; i = inactive; u = inconclusive; x = not tested or not shown; + = active, no number. A selection: hits, their analogues and other compounds. The true share with any hit is near 2%.

SMILES | FXN GAA850 act | NR2E3 ag-1 | Myeloid diff MLP | T cell HTS | NR2E3 ag-2 | NR2E3 ag confirm | VP16 counter
COc1ccc(/C=N\N=C(N)N)cc1 | -2 | -2 | i | 256 | -33 | x | x
C[C@H]1[C@@H](OS(=O)(=O)O)C[C@@H]2C[C@H]([C@@H](O)c3cc(=O)[nH]c(=O)[nH]3)NC3=NC[C@H]1N32 | -14 | x | u | x | 101* | 99* | 82*
Cc1nn(Cc2ccccc2)c(C)c1C(=O)OCC(=O)Nc1ccccc1SCC#N | 0 | -1 | + | 331 | -23 | x | x
CC1CCC/C=C/C2CC(O)CC2C(O)/C=C/C(=O)O1 (stereo unspecified) | -6 | 2 | x | 236 | 83* | 99* | 56
O=C1C(=O)c2cccc3cccc1c23 | 1 | 0 | i | 242 | 2 | x | x
Cc1ccc2c(c1)N(CCC(=O)N1CCC3(CC1)OCCO3)C(=O)C(C)O2 (stereo unspecified) | -1 | x | i | x | -16 | x | x
c1ccc(-c2ccc(CN3Cc4ccccc4-n4nncc4C3)cc2)cc1 | -1 | x | i | x | 59 | 83* | 60
CC(N)C(=O)NC1C2C(=C(O)CC(O)C2O)C(=O)OC1(C)C(Cl)Cl (stereo unspecified) | -14 | x | x | x | 98* | 96* | 92*
CC(=O)OC1CC2OC3C=C(C)CCC3(C)C1(C)C21CO1 (stereo unspecified) | -16 | x | i | x | 102* | 100* | 98*
CCCCC1(CC)COP(=O)(OCC(Cl)(Cl)Cl)OC1 (stereo unspecified) | 2 | x | i | x | -20 | x | x
COC(=O)C1=C(C)NC(=S)NC1c1ccc(N(CCCl)CCCl)cc1Cl (stereo unspecified) | -1 | x | x | x | -18 | x | x
Cc1ccc([C@@H]2C[C@H]3[C@@H](CN2S(=O)(=O)c2ccc(Cl)cc2)C(=O)C[C@@H](c2ccccc2F)N3S(=O)(=O)c2ccc(C)cc2)cc1 | -2 | x | i | x | -5 | x | x
CC1CCC2C(C)C(=O)OC3OC4(C)CCC1C32OO4 (stereo unspecified) | -1 | -3 | + | 222 | 2 | x | x
CCOC(=O)[C@]12Cc3cc(OC)ccc3[C@H]1N(CC(=O)OC)C(=O)c1cc(OC)ccc12 | x | x | i | x | 21 | x | x
Cc1ccc(-c2cc(-c3ccc(C)cc3)[n+](-c3ccc(C(=O)O)cc3)c(-c3ccc(C)cc3)c2)cc1 | 1 | 4 | i | 324 | -6 | x | x
Cc1ccc(C[n+]2c(-c3ccc(C)cc3)cc(-c3ccc(C)cc3)cc2-c2ccc(C)cc2)cc1 | -14 | 1 | u | 282 | 99* | x | x
CCCCn1nnnc1C(c1cccc(OC)c1OC)N1CCC2(CC1)C(=O)NCN2c1ccccc1 (stereo unspecified) | x | x | i | x | -11 | x | x
Cc1nc2cc(OC(=O)N(C)Cc3cccc(-c4ccncc4)c3)ccc2s1 | x | x | i | x | 67 | 62 | 54
CC1CN(c2ccc([N+](=O)[O-])c3cccnc23)CC(C)N1 (stereo unspecified) | 9.6* | 2 | i | 362 | -2 | x | x
Cc1ccc2c(c1)N(CCC(=O)N1CCC3(CC1)OCCO3)C(=O)CO2 | -3 | -1 | + | 534 | 34 | x | x
CN(C)Cc1ccccc1OC(=O)N(C)C | 0 | 4 | i | 218 | -11 | x | x
NC(N)=N/N=C/c1ccc(N2CCOCC2)cc1 | -4 | 2 | + | 519 | -10 | x | x
COc1cc(/C=C/c2nc3ccccc3c(=O)n2-c2ccc(O)cc2)ccc1O | -1 | 0 | + | 194 | 31 | x | x
